Laboratory results published in the RNAGym collection of RNA variant scans (doi:10.1126/science.aae0568).
Fewer inactive variants are shown than the library holds.

B1: tRNA (parent)
chain: GUUCCGUUGGCGUAAUGGUAACGCGUCUCCCUCCUAAGGAGAAGACUGCGGGUUCGAGUCCCGUACGGAACG

Variants of: B1
Test: yeast fitness relative to wild type (ratio to wild type); higher = fitter; tRNA-Arg(CCU), competitive growth, 37 C, YPD
In short: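 The tRNA-Arg(CCU) gene variants were made by chemical synthesis with a 3% per-site mutation rate at 69 sites and inserted at the native genomic locus of Saccharomyces cerevisiae. After pooling, the strains were competed in YPD at 37°C for 24 hours in six parallel replicates. Gene amplicons from the start population and each end population were read by 100-nucleotide paired-end sequencing, and Darwinian fitness relative to wild type was taken from genotype frequency changes. Genotypes needed ≥ 100 starting reads, and estimates < 0.5 were set to 0.5.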

Variant	yeast fitness
A40G G56A	0.998
A40G U53A G63A	≤ 0.5
G38C C62A G67C	≤ 0.5
G38C G48A	0.744
G38C C60A A70G	0.582
A40G C62U C66G A69C	≤ 0.5
G38C U64A C66U	≤ 0.5
A40G A69U	1.06
A40G U64A	0.737
A40U U53C	0.735
A40U U64C A70U	0.727
A40U C49U C62U A69G	0.904
G38C A42G A70C	≤ 0.5
G38A C60U	0.831
G38C G44A A65G	≤ 0.5
A40G A57U	0.624
A40G C61U A70U	0.612
G38A C46U	0.798
A40G A43G G67C	0.725
G39C G56C A57G	≤ 0.5
G39A G67C	0.825
G39A A70U	0.915
G39A A70G	0.871
G39A G52C	0.612

Variant	yeast fitness
A40G C55A C61U	≤ 0.5
G39C C60G G67C	≤ 0.5
A40C G68A	0.933
A40U A57G U59C U64G	≤ 0.5
A40G A43U C46G C49G C62U	0.532
G39C G44A C62G	0.589
A40C A45C	0.616
G39C A40U A65C	≤ 0.5
G41A A43G	0.81
A40U C60U	0.832
A40G A42U G67C	≤ 0.5
G39A A42G G67C	≤ 0.5
G39C A43C A45G	≤ 0.5
A40U G67A	0.82
A40G C49G U59G G67C	0.706
G39U G52A G67U	≤ 0.5
A40C C61A	0.716
A40C C61U	0.799
G39U A40C C66A A69U	0.642
A40G C61G	0.628
A40G C61U	0.741
G39A C62U A70U	0.593
G38U C60A	0.541
G38A G68A	0.718

Variant	yeast fitness
G38A G68C	0.823
G38C G56C	0.516
A40C C49G A65G	0.584
A40C U59G C60G	≤ 0.5
A40G U53A	0.654
G38C A40C	1.02
A40U C55A G68U	≤ 0.5
G38A G67A	0.881
A40G G48C	0.866
A40G G48A	1.01
G39C G44C G52C	0.623
G38A C49U G51C	≤ 0.5
A40C A42U C49G	0.624
A40U U47C A65C	0.534
G38A G58C	1
G41A A45G G56A	0.582
G38A C61A	0.646
G39C G51C C55G	≤ 0.5
G38C U47G U59C	≤ 0.5
A40G A42G U59C	0.618
G41A A70U	0.977
G41A A70C	0.901
A40C G52C C66U G67A	≤ 0.5
A40U A42G	0.983

Variant	yeast fitness
A40U A43C U59C	0.752
G38C C46G C49G G51C C61U	0.593
A40U C49G A70U	0.535
G39C C46U G56A	0.694
G39C A40G G48C	≤ 0.5
G39A C61G	0.585
A40C A57U G58A	0.644
A40U C61U	0.783
G38C G39A A43C C60G A65C	0.518
G39C C49A G51A	≤ 0.5
G38C A45U	0.599
G38C G67U	0.549
G38C G67A	0.769
A40C G41C G68C	0.542
G38A U59G A69G	≤ 0.5
A40G A42G	0.986
A40U A45G C60A	≤ 0.5
G38C G51A A57U	≤ 0.5
A40C U53C U59A C66U	≤ 0.5
G38C G41A C55U G67C	≤ 0.5
A40G G51A C55U	0.556
A40U C49U C62A C66A	≤ 0.5
G39C U47A G58A G63A	≤ 0.5
G41A A43G A70U	0.659

Variant	yeast fitness
G38C A65U C66U	0.657
A40G C46U C60G C66G	≤ 0.5
G38A G56A A70U	0.7
G38A U47A C55G	0.658
A40C A43C	1.04
A40G G67A A69C	0.513
G39A G58A A69C	0.592
A40G C62U A65U	≤ 0.5
A40U G48A U64G	0.631
A40U G52C C60G	≤ 0.5
A40U G52C	0.608
A40U C66U	0.904
A40U C66G	0.71
G38C C60G	0.567
G38C C60U	0.571
A40G G48A A65C G67C	≤ 0.5
G39U A45G G51A	0.527
A40G G58C C61G A65C	≤ 0.5
G39C C49G A65U	≤ 0.5
A40U G68A	0.923
A40C C62G	0.66
A40C C62A	0.651
G38C A65U	0.723
G38C A65C	0.578

Variant	yeast fitness
G39C C55G U59A G63A	≤ 0.5
A40G A42G A43G U59C	≤ 0.5
G38A C46A A57G	0.769
G39C C46G A70U	0.603
A40G C49G	0.655
A40U U54A	0.576
A40U U54C	0.802
A40G A45C	0.846
G39A C60U	0.81
A40U G52A C60U G63C	0.661
G38C A45U U54A C61U	≤ 0.5
A40C A69G	0.985
A40U U53A C61U	≤ 0.5
G39A G68C	0.806
G39A G68A	0.853
A40C U59A	0.801
G39U A45G G50C U54A G67A	0.673
G38C U47G C62U	0.521
A40U A43G A65U	0.675
G41A A42G	0.911
G41A A42C	0.726
G39C A43C A45G C60G	≤ 0.5
G41A A45U G58U C60A	0.583
A40G C62A	0.641

Variant	yeast fitness
A40G C62U	0.715
A40G C62U C66A A70C	0.563
A40G A65G	0.984
A40G A65U	0.813
A40G A65C	0.858
A40U A43U C60U C62U C66U	≤ 0.5
G39A U47C	1
G38C A42G A43G	≤ 0.5
G38C U54A A65C	0.567
G38A C55A G68A	≤ 0.5
G38A G44C U47G	≤ 0.5
G38C C46G G51C A57C C61U	≤ 0.5
A40U A45C	0.871
G39C U54G	0.547
A40C C49A	0.668
G38C C46A U59C G68A	≤ 0.5
G38A U47A C55G C61U	0.718
A40C C55G A69U	≤ 0.5
A40C G56A A70G	0.556
A40U G67A A70C	0.572
G39C C49G C66U	≤ 0.5
G39C C66U A69U	0.551
A40G G44C A57G C60A	≤ 0.5
